ChEMBL document CHEMBL2321763, “The role of the acidity of N-heteroaryl sulfonamides as inhibitors of bcl-2 family protein-protein interactions” (ACS Med Chem Lett, 2013)
Values after ≈ are worked out from the molar mass of the structure shown.

Columns and labels:
[1] = Oral bioavailability in Sprague-Dawley rat at 10 mg/kg; assay type: ADME, organism-based; conditions: in vivo
Outline: (§1)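 Rats got a single 1 mg/kg iv dose for plasma clearance, AUC and Vdss, and a 10 mg/kg po dose for oral bioavailability (%F). The vehicle was a solution of either 10% PG, 5% cremophor EL and 85% citrate buffer, or 10% PG, Solutol and 40% water for injection.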

Rattus norvegicus = assay: AUC in Sprague-Dawley rat at 1 mg/kg, iv; assay type: ADME, organism-based, Plasma; set-up: dose 1 mg/kg, route intravenous; conditions: in vivo; outline: as §1
[2] = Volume of distribution at steady state in Sprague-Dawley rat at 1 mg/kg, iv and 10 mg/kg, po; assay type: ADME, organism-based; conditions: in vivo, read-out: Vdss; outline: as §1
[3] = Clearance in Sprague-Dawley rat plasma at 1 mg/kg, iv; assay type: ADME, organism-based; set-up: dose 1 mg/kg, route intravenous; outline: as §1
Toledo = assay: Induction of apoptosis in human Toledo cells; assay type: functional; conditions: read-out: LD50 (the source's name)
[4] = Solubility of compound in fasted state simulated intestinal fluid
Bcl-2-like protein 1 = Bcl-2-like protein 1 (Homo sapiens, UniProt Q07817); assay: Inhibition of Bcl-xL/BAK (unknown origin) interaction
Sequence of Bcl-2-like protein 1 (Q07817 whole entry): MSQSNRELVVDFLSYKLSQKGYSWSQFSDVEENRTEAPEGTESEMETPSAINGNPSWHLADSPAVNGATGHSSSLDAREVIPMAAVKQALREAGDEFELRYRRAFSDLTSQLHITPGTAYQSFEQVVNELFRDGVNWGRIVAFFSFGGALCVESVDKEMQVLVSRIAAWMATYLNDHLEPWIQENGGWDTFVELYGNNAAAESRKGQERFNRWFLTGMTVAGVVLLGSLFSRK

[5] = biological target: T1, Apoptosis regulator Bcl-2 (Homo sapiens, UniProt P10415); assay: Inhibition of Bcl-2/biotinylated BAK (unknown origin) interaction incubated for 1 hr by surface plasmon resonance analysis
T1 sequence (P10415 whole entry): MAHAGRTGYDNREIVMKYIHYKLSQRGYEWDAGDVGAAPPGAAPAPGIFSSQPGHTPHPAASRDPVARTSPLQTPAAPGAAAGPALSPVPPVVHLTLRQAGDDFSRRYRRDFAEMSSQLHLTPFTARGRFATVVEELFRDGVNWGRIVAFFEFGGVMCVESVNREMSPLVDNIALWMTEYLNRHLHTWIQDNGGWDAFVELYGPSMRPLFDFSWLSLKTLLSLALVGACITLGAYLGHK

[6] = biological target: T1, Apoptosis regulator Bcl-2; assay: Binding affinity to Bcl-2 (unknown origin) by surface plasmon resonance analysis
[7] = Ratio of compound solubility to ABT-737 solubility in fasted state simulated intestinal fluid; assay type: physicochemical; conditions: simulated gi fluid

**Q.** Which bioavailability [1] does the source give for `CN(C)CC[C@H](CSc1ccccc1)Nc1ccc(S(=O)(=O)Nc2ncnc3c2CCN(C2CCN(Cc4ccccc4-c4ccc(Cl)cc4)CC2)C3)cc1S(=O)(=O)C(F)(F)F` here?
**A.** < 5%

**Q.** And the AUC (Rattus norvegicus)?
**A.** 0.232 µM·h

**Q.** What about the Vd [2] of the same molecule?
**A.** 8.6 L/kg

**Q.** And the clearance [3]?
**A.** 68 mL/min/kg

**Q.** And the CC50 (Toledo)?
**A.** 0.298 µM

**Q.** What about the solubility [4] of the same molecule?
**A.** 64 µM (≈ 59.4 µg/mL)

**Q.** And the IC50 (Bcl-2-like protein 1)?
**A.** 0.024 µM

**Q.** What about the IC50 [5] of the same molecule?
**A.** 0.019 µM

**Q.** And the Kd [6]?
**A.** 0.007 µM

**Q.** With `CN(C)CC[C@H](CSc1ccccc1)Nc1ccc(S(=O)(=O)Nc2cccc3cc(N4CCN(Cc5ccccc5-c5ccc(Cl)cc5)CC4)cnc23)cc1[N+](=O)[O-]` as the molecule, how does the CC50 (Toledo) read?
**A.** 3.95 µM

**Q.** What about the solubility [4] of the same molecule?
**A.** 44 µM (≈ 36.8 µg/mL)

**Q.** And the IC50 [5]?
**A.** 0.068 µM

**Q.** What does the source list for `CN(C)CC[C@H](CSc1ccccc1)Nc1ccc(S(=O)(=O)Nc2nn(C)c3nc(N4CCN(Cc5ccccc5-c5ccc(Cl)cc5)CC4)ncc23)cc1[N+](=O)[O-]`?
**A.** CC50 (Toledo): > 30 µM; IC50 [5]: 8.5 µM

**Q.** For `O=S(=O)(Nc1nnc2n1CCN(C1CCN(Cc3ccccc3-c3ccc(Cl)cc3)CC1)C2)c1ccc(N[C@H](CCN2CCOCC2)CSc2ccccc2)c(S(=O)(=O)C(F)(F)F)c1`, which CC50 (Toledo) is on record?
**A.** 15.9 µM

**Q.** And the solubility [4]?
**A.** 9 µM (≈ 8.64 µg/mL)

**Q.** And the IC50 [5]?
**A.** 0.317 µM

**Q.** For `CN(C)CC[C@H](CSc1ccccc1)Nc1ccc(S(=O)(=O)Nc2nnc3cc(N4CCN(Cc5ccccc5-c5ccc(Cl)cc5)CC4)cnn23)cc1[N+](=O)[O-]`, which Ratio [7] is on record?
**A.** 4

**Q.** And the CC50 (Toledo)?
**A.** 4.8 µM

**Q.** And the solubility [4]?
**A.** 31 µM (≈ 25.7 µg/mL)

**Q.** And the IC50 [5]?
**A.** 0.025 µM

**Q.** And the Kd [6]?
**A.** 0.008 µM

**Q.** For `CN(C)CC[C@H](CSc1ccccc1)Nc1ccc(S(=O)(=O)NC(=O)c2ccc(N3CCN(Cc4ccccc4-c4ccc(Cl)cc4)CC3)cc2)cc1[N+](=O)[O-]` [ABT 737], which CC50 (Toledo) is on record?
**A.** 0.06 µM

**Q.** And the solubility [4]?
**A.** 7 µM (≈ 5.69 µg/mL)

**Q.** With `CN(C)CC[C@H](CSc1ccccc1)Nc1ccc(S(=O)(=O)Nc2ncnc3c2CCN(C2CCN(Cc4cc(F)ccc4-c4ccc(Cl)cc4)CC2)C3)cc1S(=O)(=O)C(F)(F)F` as the molecule, how does the CC50 (Toledo) read?
**A.** 0.197 µM

**Q.** And the solubility [4]?
**A.** 25 µM (≈ 23.7 µg/mL)

**Q.** What about the IC50 (Bcl-2-like protein 1) of the same molecule?
**A.** 0.074 µM

**Q.** What about the IC50 [5] of the same molecule?
**A.** 0.033 µM

**Q.** And the Kd [6]?
**A.** 0.003 µM

**Q.** What does the source list for `CC(c1ccccc1-c1ccc(Cl)cc1)N1CCC(N2CCc3c(ncnc3NS(=O)(=O)c3ccc(N[C@H](CCN(C)C)CSc4ccccc4)c(S(=O)(=O)C(F)(F)F)c3)C2)CC1` (some centres not stated)?
**A.** AUC (Rattus norvegicus): 0.19 µM·h; Vd [2]: 5.28 L/kg; clearance [3]: 89 mL/min/kg; CC50 (Toledo): 0.113 µM; solubility [4]: 31 µM (≈ 29.2 µg/mL); IC50 (Bcl-2-like protein 1): 0.115 µM; Kd [6]: 0.002 µM

**Q.** With `CN(C)CC[C@H](CSc1ccccc1)Nc1ccc(S(=O)(=O)Nc2nc(C(F)(F)F)nc3c2CCN(C2CCN(Cc4ccccc4-c4ccc(Cl)cc4)CC2)C3)cc1S(=O)(=O)C(F)(F)F` as the molecule, how does the CC50 (Toledo) read?
**A.** 3.9 µM

**Q.** And the solubility [4]?
**A.** 36 µM (≈ 35.9 µg/mL)

**Q.** What about the IC50 (Bcl-2-like protein 1) of the same molecule?
**A.** 0.062 µM

**Q.** What about the IC50 [5] of the same molecule?
**A.** 0.046 µM

**Q.** What about the Kd [6] of the same molecule?
**A.** 0.01 µM

**Q.** Which CC50 (Toledo) does the source give for `O=[N+]([O-])c1cc(S(=O)(=O)Nc2cccc3cc(N4CCN(Cc5ccccc5-c5ccc(Cl)cc5)CC4)ccc23)ccc1N[C@H](CCN1CCOCC1)CSc1ccccc1` here?
**A.** > 30 µM

**Q.** What about the IC50 [5] of the same molecule?
**A.** > 4 µM

**Q.** Which CC50 (Toledo) does the source give for `CN(C)CC[C@H](CSc1ccccc1)Nc1ccc(S(=O)(=O)Nc2nnc3n2CCN(C2CCN(Cc4ccccc4-c4ccc(Cl)cc4)CC2)CC3)cc1S(=O)(=O)C(F)(F)F` here?
**A.** 3.47 µM

**Q.** What about the solubility [4] of the same molecule?
**A.** 87 µM (≈ 81 µg/mL)

**Q.** What about the IC50 [5] of the same molecule?
**A.** 0.025 µM

**Q.** And the Kd [6]?
**A.** 0.005 µM

**Q.** Which results are given for `CN(C)CC[C@H](CSc1ccccc1)Nc1ccc(S(=O)(=O)Nc2ncnc3c2CCN(C2CCN(Cc4cc(F)ccc4-c4ccc(Cl)cc4)CC2)C3=O)cc1S(=O)(=O)C(F)(F)F`?
**A.** CC50 (Toledo): > 30 µM; solubility [4]: 63 µM (≈ 60.5 µg/mL); IC50 (Bcl-2-like protein 1): 0.022 µM; IC50 [5]: 0.142 µM; Kd [6]: 0.104 µM

**Q.** With `O=S(=O)(Nc1ncnc2c1CN(C1CCN(Cc3ccccc3-c3ccc(Cl)cc3)CC1)C2)c1ccc(N[C@H](CCN2CCOCC2)CSc2ccccc2)c(S(=O)(=O)C(F)(F)F)c1` as the molecule, how does the CC50 (Toledo) read?
**A.** 107 µM

**Q.** What about the solubility [4] of the same molecule?
**A.** 70 µM (≈ 67 µg/mL)

**Q.** And the IC50 [5]?
**A.** 0.74 µM

**Q.** With `CN(C)CC[C@H](CSc1ccccc1)Nc1ccc(S(=O)(=O)Nc2nc(Cl)nc3c2CCN(C2CCN(Cc4ccccc4-c4ccc(Cl)cc4)CC2)C3)cc1S(=O)(=O)C(F)(F)F` as the molecule, how does the CC50 (Toledo) read?
**A.** 5.37 µM

**Q.** And the solubility [4]?
**A.** 22 µM (≈ 21.2 µg/mL)

**Q.** What about the IC50 (Bcl-2-like protein 1) of the same molecule?
**A.** 0.02 µM

**Q.** What about the IC50 [5] of the same molecule?
**A.** 0.032 µM

**Q.** And the Kd [6]?
**A.** 0.017 µM

**Q.** Which results are given for `CN(C)CC[C@H](CSc1ccccc1)Nc1ccc(S(=O)(=O)NC2=NS(=O)(=O)c3cc(N4CCN(Cc5ccccc5-c5ccc(Cl)cc5)CC4)ccc32)cc1[N+](=O)[O-]`?
**A.** AUC (Rattus norvegicus): 761 nmol/h; Vd [2]: 0.09 L/kg; clearance [3]: 25 mL/min/kg; CC50 (Toledo): > 30 µM; solubility [4]: < 5 µM; IC50 [5]: 0.017 µM; Kd [6]: 0.014 µM
